# Active and inactive are the calls of the source. The calls are words filed in the database; no cut-off is given here.
# Legend:
# CCRF-CEM = experiment: Antiproliferative activity against human CCRF-CEM cells; assay type: functional, cell-based
# A549 = experiment: Antiproliferative activity against human A549 cells; assay type: functional, cell-based
# [1] = Selectivity index, ratio of IC50 for mouse BALB/3T3 cells to IC50 for human CEM/C2 cells; assay type: toxicity; conditions: BALB/3T3 cells versus CEM/C2 cells, read-out: Ratio IC50
# [2] = Selectivity index, ratio of IC50 for mouse BALB/3T3 cells to IC50 for human MV411 cells
# [3] = Selectivity index, ratio of IC50 for mouse BALB/3T3 cells to IC50 for human PC3 cells; assay type: toxicity; conditions: BALB/3T3 cells versus PC3 cells, read-out: Ratio IC50
# HL-60 = experiment: Effect on Bax expression in human HL60 cells at 1 ug/ml after 72 hrs by Western-blot analysis; assay type: functional, cell-based
# Summary of the method: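 HL-60 (2 × 10^5 cells/mL) treated 72 h at 1 µg/mL with DMSO control, then lysed in RIPA buffer with protease/phosphatase inhibitors. 100 µg protein resolved on 4–20% gels and transferred to nitrocellulose. Probed with rabbit primary antibody, fluorescein-linked anti-rabbit secondary, then anti-fluorescein–alkaline phosphatase with ECF substrate; fluorescence scanned. Densitometry normalized to actin, reported as fold change versus control.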
# [4] = Toxicity in Dunkin-Hartley guinea pig assessed as mild skin sensitization incidents at 1 % administered intradermally followed by 50% topical application in the sites of intradermal injection for 24 to 72 hrs followed by 50 % of compound challenge; parameters: species or system Cavia porcellus; conditions: in vivo
# Summary of the method: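 Maximization-type test: 11 treated and 6 sham control guinea pigs. Induction was an intradermal 1% suspension in peanut oil with Freund's Complete Adjuvant, then 50% topical at the injection sites, after 10% sodium lauryl sulfate pretreatment. Challenge was 50% in peanut oil on the right flank, vehicle on the left. Skin was scored at 24, 48 and 72 h.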
# [5] = Toxicity in New Zealand albino rabbit assessed as acute skin irritation/corrosion at 0.5 g topically applied to shaved skin for 4 hrs measured 1 to 72 hrs post dose; parameters: species or system Oryctolagus cuniculus; conditions: in vivo, topical_or_ocular
# Summary of the method: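 Test item applied under a protective band for 4 h to one rabbit first, then to two more animals to confirm or exclude irritation. Treated skin scored at 1, 24, 48 and 72 h after exposure, with daily morbidity and mortality checks. Animals euthanized after the observation period.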
# [6] = Acute toxicity in Balbc/cmdb mouse assessed as clinical signs at 2000 mg/kg, po administered as single dose in second stage of experiment measured for 14 days; assay type: organism-based; conditions: in vivo, 336 h
# Summary of the method: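 Acute toxic class method per OECD Guideline 423 / EU Method B.1 tris, run in three stages of three female Balbc/cmdb mice each. Fasted about 3 h, then given a single dose by metal stomach tube in DMSO at 0.5 mL/100 g bw. Stage doses were 300, 2000, then 2000 mg/kg bw. General and detailed clinical observations daily for 14 days; body weights recorded.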
smiles,measurement,setting,value
CCOC(=O)C1(C(=O)OCC)Cc2cc(OCc3ccccc3)cc(OCc3ccccc3)c2C=N1,IC50,CCRF-CEM,0.7 µM
same,IC50,A549,13.1 µM
same,selectivity ratio,[1],89.7
same,Ratio IC50,[2],0.6
same,selectivity ratio,[3],8.5
same,Activity,HL-60,inactive
same,Activity,[4],18.2%
same,Activity,[5],Non-Toxic
same,Activity,[6],Non-Toxic

# Reference: ChEMBL document CHEMBL4428115, “Molecular docking studies, biological and toxicity evaluation of dihydroisoquinoline derivatives as potential anticancer agents” (Bioorg Med Chem, 2016)
